Measurements of several laboratories.
Lines come from different studies, so protocols differ.
ABL1: Tyrosine-protein kinase ABL1 (ABL1, Homo sapiens, UniProt P00519)
ABL1 non-phosphorylated: Tyrosine-protein kinase ABL1, non-phosphorylated (ABL1, Homo sapiens, UniProt P00519)
ABL1 phosphorylated: Tyrosine-protein kinase ABL1, phosphorylated (ABL1, Homo sapiens, UniProt P00519)

The inhibition of `Cc1nc(Nc2ncc(C(=O)Nc3c(C)cccc3Cl)s2)cc(N2CC[C@@H](N)C2)n1` is reported as 93% (ABL1; enzyme activity; inhibitor; 1 nM).
`C#Cc1cc(-c2cc(Nc3nc(N[C@@H](C)c4ccc(F)cn4)ncc3Cl)n[nH]2)ccc1C=O` gave an inhibition of 16.6% (Tyrosine-protein kinase ABL1 (ABL1, Homo sapiens, UniProt P00519, H396P); enzyme activity; inhibitor; 0.2 µM).
With `COc1ccc2[nH]c3c4[nH]c5ccc(OC)cc5c4c4c(c3c2c1)C(=O)NC4=O` the remaining binding was 87% (Tyrosine-protein kinase ABL1 (ABL1, Homo sapiens, UniProt P00519, F317I); binding; 1 µM).
`[2H]c1cc(C)c(NC(=O)c2cnc(Nc3cc(N4CC[C@H](O)C4)nc(C)n3)s2)c(Cl)c1` gave an inhibition of 86% (ABL1; enzyme activity; inhibitor; 1 nM).
The remaining binding of `N#Cc1ccc(NC(=O)Nc2ccccc2)cc1` is reported as 83% (ABL1 non-phosphorylated; cell-free assay; competition with immobilised ligand; 25 µM).
`Cc1nc(Nc2ncc(C(=O)Nc3c(C)cccc3Cl)s2)cc(N2CC[C@H](O)C2)n1` gave an inhibition of 86% (ABL1; enzyme activity; inhibitor; 1 nM).
The remaining binding of `CCCCC(=O)Nc1ccc(-c2ccc3ncn(CCC)c(=O)c3c2)cn1` is reported as 93% (ABL1 phosphorylated; binding; competition with immobilised ligand; 0.5 µM).
With `CC#CC(=O)N1CCC[C@H]1c1nc(-c2ccc(C(=O)Nc3ccccn3)cc2)c2c(N)nccn12` the inhibition was 39% (Tyrosine-protein kinase ABL1, phosphorylated (ABL1, Homo sapiens, UniProt P00519, Q252H); enzyme activity; inhibitor; 1 µM).
With `COc1ccc2oc(-c3ccc4nc(N)oc4c3)c/c(=N\c3ccccc3NC(=O)CCN)c2c1` the remaining signal was 100% (Tyrosine-protein kinase ABL1 (ABL1, Homo sapiens, UniProt P00519, M351T); cell-free assay; 1 µM).
With `C=CC(=O)N1CCC([C@@H]2CCNc3c(C(N)=O)c(-c4ccc(Oc5ccccc5)cc4)nn32)CC1` the inhibition was 27% (Tyrosine-protein kinase ABL1, phosphorylated (ABL1, Homo sapiens, UniProt P00519, F317I); enzyme activity; inhibitor; 1 µM).
With `C1=C/COCc2cc(ccc2OCCN2CCCC2)Nc2nccc(n2)-c2cccc(c2)COC/1` the remaining binding was 23% (Tyrosine-protein kinase ABL1 (ABL1, Homo sapiens, UniProt P00519, E255K); binding; 0.1 µM).
`Cc1ccc(NC(=O)c2ccnc(C(F)(F)F)c2)cc1-c1cc(OCCO)nc(N2CCOCC2)c1` has a remaining binding of 100% (Tyrosine-protein kinase ABL1 (ABL1, Homo sapiens, UniProt P00519, Y253F); binding; 1 µM).
`CO[C@@H]1[C@H](N(C)C(=O)c2ccccc2)C[C@H]2O[C@]1(C)n1c3ccccc3c3c4c(c5c6ccccc6n2c5c31)C(=O)NC4` gave an inhibition of 13% (Tyrosine-protein kinase ABL1, phosphorylated (ABL1, Homo sapiens, UniProt P00519, M351T); enzyme activity; inhibitor; 1 µM).
The remaining binding of `CN1CCN(C(=O)c2ccc(NC(=O)Nc3ccc(N(C)c4ccnc(Nc5ccc(CS(C)(=O)=O)cc5)n4)cc3)cc2)CC1` is reported as 9% (ABL1 non-phosphorylated; binding; competition with immobilised ligand; 1 µM).
For `Cc1nc(Nc2ncc(C(=O)Nc3c(C)cccc3Cl)s2)cc(N2CCCCC2)n1`, the inhibition was 65% (ABL1; enzyme activity; inhibitor; 1 nM).
For `C[C@H]1CC[C@H](n2c3cnccc3c3cnc(Nc4ccc5c(n4)CCN(C(=O)CO)C5)nc32)CC1`, the remaining binding was 100% (ABL1 phosphorylated; binding; competition with immobilised ligand; 1 µM).
`[2H]c1cc(C)c(NC(=O)c2cnc(Nc3cc(N4CCCCC4)nc(C)n3)s2)c(Cl)c1` gave an inhibition of 96% (ABL1; enzyme activity; inhibitor; 1 nM).
